Test results: ChEMBL document CHEMBL1125249, “Structure-affinity relationships of 12-sulfonyl derivatives of 5,8,8a,9,10,11,12,12a,13,13a-decahydro-6H-isoquino[2,1-g][1 ,6] naphthyridines at alpha-adrenoceptors” (J Med Chem, 1991)

Assays:
[1] = target: T1, Adrenergic receptor alpha-2 (Rattus norvegicus, UniProt P22086+P19328+P22909); assay: Binding affinity to alpha-2 adrenergic receptor determined by measurement of [3H]yohimbine displacement from rat cortical membrane
T1 sequence (P22086 whole entry): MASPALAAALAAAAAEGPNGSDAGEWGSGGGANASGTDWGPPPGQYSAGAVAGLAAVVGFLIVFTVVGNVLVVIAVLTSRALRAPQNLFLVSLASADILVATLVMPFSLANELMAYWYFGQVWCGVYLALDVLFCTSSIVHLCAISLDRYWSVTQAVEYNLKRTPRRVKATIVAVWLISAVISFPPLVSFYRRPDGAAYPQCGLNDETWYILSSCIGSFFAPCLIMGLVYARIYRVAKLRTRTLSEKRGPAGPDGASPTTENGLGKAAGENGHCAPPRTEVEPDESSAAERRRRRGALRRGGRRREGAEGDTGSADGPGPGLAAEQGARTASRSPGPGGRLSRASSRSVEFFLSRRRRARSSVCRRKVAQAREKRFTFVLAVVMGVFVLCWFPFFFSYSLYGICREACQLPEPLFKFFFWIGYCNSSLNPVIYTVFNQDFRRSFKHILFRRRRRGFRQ
T1 sequence (P19328 whole entry): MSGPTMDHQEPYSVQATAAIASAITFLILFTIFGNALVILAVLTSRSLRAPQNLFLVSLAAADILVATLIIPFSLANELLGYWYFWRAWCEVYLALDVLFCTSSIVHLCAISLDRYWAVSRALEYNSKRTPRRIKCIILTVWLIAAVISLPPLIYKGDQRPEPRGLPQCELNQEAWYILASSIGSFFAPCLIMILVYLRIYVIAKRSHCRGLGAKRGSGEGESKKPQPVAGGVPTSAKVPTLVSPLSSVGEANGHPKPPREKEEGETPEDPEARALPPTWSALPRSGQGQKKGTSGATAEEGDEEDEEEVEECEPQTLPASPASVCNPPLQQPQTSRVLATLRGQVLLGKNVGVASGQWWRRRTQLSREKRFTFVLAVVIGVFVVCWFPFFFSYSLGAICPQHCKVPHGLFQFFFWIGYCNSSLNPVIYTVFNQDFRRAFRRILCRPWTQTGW
T1 sequence (P22909 whole entry): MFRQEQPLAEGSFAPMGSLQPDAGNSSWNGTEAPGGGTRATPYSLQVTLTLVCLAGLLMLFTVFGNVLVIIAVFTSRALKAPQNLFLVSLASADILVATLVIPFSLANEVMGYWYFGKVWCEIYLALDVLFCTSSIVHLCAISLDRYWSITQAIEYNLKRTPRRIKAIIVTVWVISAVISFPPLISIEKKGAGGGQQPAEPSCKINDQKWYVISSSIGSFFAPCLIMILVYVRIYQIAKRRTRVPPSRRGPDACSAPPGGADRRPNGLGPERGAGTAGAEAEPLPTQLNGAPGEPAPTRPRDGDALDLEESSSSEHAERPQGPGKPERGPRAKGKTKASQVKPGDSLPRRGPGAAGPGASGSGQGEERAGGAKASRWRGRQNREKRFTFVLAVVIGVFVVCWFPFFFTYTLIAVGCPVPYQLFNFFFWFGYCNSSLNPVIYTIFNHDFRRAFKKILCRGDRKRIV

[2] = target: T2, Adrenergic receptor alpha-1 (Rattus norvegicus, UniProt P15823+P23944+P43140); assay: Binding affinity to alpha-1 adrenergic receptor determined by measurement of [3H]prazosin displacement from rat cortical membrane
T2 sequence (P15823 whole entry): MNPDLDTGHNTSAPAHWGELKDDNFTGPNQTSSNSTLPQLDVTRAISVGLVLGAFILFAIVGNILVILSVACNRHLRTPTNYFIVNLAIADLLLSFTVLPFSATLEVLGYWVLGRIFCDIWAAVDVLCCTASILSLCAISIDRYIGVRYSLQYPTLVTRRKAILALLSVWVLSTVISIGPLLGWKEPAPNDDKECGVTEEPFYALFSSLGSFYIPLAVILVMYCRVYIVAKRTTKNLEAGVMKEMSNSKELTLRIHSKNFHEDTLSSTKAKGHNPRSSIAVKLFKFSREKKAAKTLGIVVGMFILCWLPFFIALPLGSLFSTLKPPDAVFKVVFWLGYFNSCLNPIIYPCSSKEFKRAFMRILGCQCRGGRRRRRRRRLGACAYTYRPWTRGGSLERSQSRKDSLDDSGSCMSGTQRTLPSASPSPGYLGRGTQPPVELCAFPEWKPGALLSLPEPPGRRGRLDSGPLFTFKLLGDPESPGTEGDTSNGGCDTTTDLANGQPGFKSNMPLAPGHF
T2 sequence (P23944 whole entry): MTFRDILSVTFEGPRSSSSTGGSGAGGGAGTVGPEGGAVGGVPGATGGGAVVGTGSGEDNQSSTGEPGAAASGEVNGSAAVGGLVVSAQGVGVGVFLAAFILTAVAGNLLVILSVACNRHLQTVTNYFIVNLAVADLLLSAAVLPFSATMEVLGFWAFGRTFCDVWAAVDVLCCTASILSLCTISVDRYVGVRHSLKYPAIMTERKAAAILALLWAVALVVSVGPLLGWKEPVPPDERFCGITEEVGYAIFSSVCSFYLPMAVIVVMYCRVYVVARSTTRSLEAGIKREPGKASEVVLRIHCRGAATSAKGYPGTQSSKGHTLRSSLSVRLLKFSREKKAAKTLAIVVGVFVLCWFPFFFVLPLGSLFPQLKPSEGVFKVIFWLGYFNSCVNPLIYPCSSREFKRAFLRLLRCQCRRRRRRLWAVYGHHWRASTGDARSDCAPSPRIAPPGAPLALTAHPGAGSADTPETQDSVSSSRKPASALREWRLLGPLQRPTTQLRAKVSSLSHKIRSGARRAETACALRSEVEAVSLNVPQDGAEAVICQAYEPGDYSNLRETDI
T2 sequence (P43140 whole entry): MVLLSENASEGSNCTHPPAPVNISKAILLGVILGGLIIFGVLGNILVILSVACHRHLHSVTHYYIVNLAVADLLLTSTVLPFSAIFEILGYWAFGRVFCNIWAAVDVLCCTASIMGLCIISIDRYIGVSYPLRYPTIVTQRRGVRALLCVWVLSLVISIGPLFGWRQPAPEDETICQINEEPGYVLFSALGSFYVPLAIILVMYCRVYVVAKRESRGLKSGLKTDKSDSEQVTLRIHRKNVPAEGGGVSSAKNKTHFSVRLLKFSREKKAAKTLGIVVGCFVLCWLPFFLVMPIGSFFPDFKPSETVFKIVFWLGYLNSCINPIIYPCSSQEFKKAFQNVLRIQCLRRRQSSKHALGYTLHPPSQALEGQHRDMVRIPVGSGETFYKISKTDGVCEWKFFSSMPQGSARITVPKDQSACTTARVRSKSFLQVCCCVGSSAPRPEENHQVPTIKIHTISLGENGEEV
In short: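 Male Sprague-Dawley rat (150-200 g) cerebral cortex membranes, washed in 50 mM Tris-HCl/0.5 mM EDTA pH 7.4. 250 µg membrane protein incubated with 0.5 nM [3H]prazosin for 30 min at 25 °C in a 0.5 mL volume. Nonspecific binding defined by 10 µM phentolamine. IC50 estimated graphically; Ki calculated by Cheng-Prusoff.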

[3] = target: T3, Adrenergic receptor alpha-2 (Rattus norvegicus) (UniProt P22086+P19328+P22909)
[4] = target: T3, Adrenergic receptor alpha-2 (Rattus norvegicus); remark: listed apart in the source
Cavia porcellus = organism: Cavia porcellus; assay: In vitro reversal of inhibitory effect of UK - 14304 on the contractile response of guinea pig ileum to field stimulation.; type: functional, organism-based; conditions: read-out: pA2 (converted)
In short: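 Ileum from female Dunkin-Hartley guinea pigs (250-300 g) held in Tyrode solution at 37 °C, gassed with O2, under 1 g tension. Field stimulation at 0.1 Hz (1-ms pulses, supramaximal voltage), with isometric contractions recorded. Cumulative UK-14304 curves were run, the second taken as control. Antagonist was then applied for 40 min before repeat agonist curves.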

Log Ki [1]	Log Ki [2]	ID50 [3] [mg/kg]	ID50 [4] [mg/kg]	Compound	Kb (Cavia porcellus) [nM]
-8.63	-5.13	0.062	0.24	COCCS(=O)(=O)N1CCC[C@@H]2CN3CCc4ccccc4[C@@H]3C[C@@H]21	
-8.9	-5.64	0.036	0.9	CCCCS(=O)(=O)N1CCC[C@@H]2CN3CCc4ccccc4[C@@H]3C[C@@H]21	1.26
-8.77	-5.41	0.022	0.41	COc1ccc2c(c1)CCN1C[C@H]3CCCN(S(=O)(=O)CC(C)C)[C@H]3C[C@@H]21	
-8.82	-4.97	0.019	1.1	CCS(=O)(=O)N1CCC[C@@H]2CN3CCc4ccccc4[C@@H]3C[C@@H]21	5.01
		0.185	2.8	COC(=O)[C@@H]1[C@H]2C[C@H]3c4[nH]c5ccccc5c4CCN3C[C@@H]2CC[C@@H]1O	
-8.77	-5.26	0.0125	1.2	CS(=O)(=O)N1CCC[C@@H]2CN3CCc4ccccc4[C@@H]3C[C@@H]21	
-9.18	-4.99	0.013	0.21	COc1ccc2c(c1)CCN1C[C@H]3CCCN(S(C)(=O)=O)[C@H]3C[C@@H]21 [DELEQUAMINE]	0.2
-9.18	-5.14	0.06	0.76	CS(=O)(=O)N1CCC[C@@H]2CN3CCc4cc5c(cc4[C@@H]3C[C@@H]21)OCO5	1
-8.17	-5.04	0.062	0.44	CC(C)CS(=O)(=O)N1CCC[C@@H]2CN3CCc4cc5c(cc4[C@@H]3C[C@@H]21)OCO5	
-6.32	< -5	> 10	> 10	COc1ccc2c(c1)CCN1C[C@@H]3CCCN(S(C)(=O)=O)[C@@H]3C[C@H]21	316
-9.22	-5.03	0.09	0.3	COCCS(=O)(=O)N1CCC[C@@H]2CN3CCc4cc(OC)ccc4[C@@H]3C[C@@H]21	
-8.8	-5.02	0.13	1.4	CS(=O)(=O)N1CCC[C@@H]2CN3CCc4cc5c(cc4[C@@H]3C[C@@H]21)OCCO5	
-8.81	-5.31	0.053	> 10	O=S(=O)(c1ccccc1)N1CCC[C@@H]2CN3CCc4ccccc4[C@@H]3C[C@@H]21	
-8.97	-5.57	0.027	0.17	COc1ccc2c(c1)CCN1C[C@H]3CCCN(S(=O)(=O)N(C)C)[C@@H]3C[C@@H]21	0.501
-8.66	-5.33			Nc1ccc(S(=O)(=O)N2CCC[C@@H]3CN4CCc5ccccc5[C@@H]4C[C@@H]32)cc1	
-7.84	-5.2			COc1ccc2c(c1)CCN1C[C@@H]3CCCN(S(C)(=O)=O)[C@H]3C[C@@H]21	
-9.34	-5.31	0.18	> 3	COc1ccc(S(=O)(=O)N2CCC[C@@H]3CN4CCc5ccccc5[C@@H]4C[C@@H]32)cc1	1.58
-8.16	-4.89	0.046	1.34	O=S(=O)(CCO)N1CCC[C@@H]2CN3CCc4ccccc4[C@@H]3C[C@@H]21	
-8.01	-4.46	0.38	1.6	COc1cc2c(cc1OC)[C@@H]1C[C@H]3[C@H](CCCN3S(C)(=O)=O)CN1CC2	
-7.78	-5.26			COc1ccc2c(c1)CCN1C[C@H]3CCCN(S(=O)(=O)NC(C)(C)C)[C@H]3C[C@@H]21	
		0.0065	0.095	COc1ccc2c(c1)CCN1C[C@H]3CCCN(S(C)(=O)=O)[C@@H]3C[C@@H]21	0.2
-7.42	-5.3			CCCCS(=O)(=O)N1CCC[C@H]2CN3CCc4ccccc4[C@@H]3C[C@@H]21	
-8.65	-5.48			COc1cccc2c1[C@@H]1C[C@H]3[C@H](CCCN3S(C)(=O)=O)CN1CC2	

Compound	Log Ki [1]	Log Ki [2]	ID50 [3] [mg/kg]	ID50 [4] [mg/kg]	Kb (Cavia porcellus) [nM]
c1ccc2c(c1)OCC(C1=NCCN1)O2 (centres undefined) [IDAZOXAN]			0.017	1.2	3.98
